# Reference: publication PMC12709667 (Journal of Clinical Pharmacology, 2025)
# Tests used:
# DDI perpetrator study = format: in vivo; details: human, plasma, oral, 400 mg
# CYP2C9 = CYP2C9 (Homo sapiens, UniProt P11712); test: Cytochrome P450 inhibition; format: in vitro ADME
# CYP2C8 = biological target: T1, CYP2C8 (Homo sapiens, UniProt P10632); test: DDI perpetrator study: repaglinide probe; format: in vivo; details: miricorilant 400 mg once daily as perpetrator
# T1 sequence (P10632 1-490): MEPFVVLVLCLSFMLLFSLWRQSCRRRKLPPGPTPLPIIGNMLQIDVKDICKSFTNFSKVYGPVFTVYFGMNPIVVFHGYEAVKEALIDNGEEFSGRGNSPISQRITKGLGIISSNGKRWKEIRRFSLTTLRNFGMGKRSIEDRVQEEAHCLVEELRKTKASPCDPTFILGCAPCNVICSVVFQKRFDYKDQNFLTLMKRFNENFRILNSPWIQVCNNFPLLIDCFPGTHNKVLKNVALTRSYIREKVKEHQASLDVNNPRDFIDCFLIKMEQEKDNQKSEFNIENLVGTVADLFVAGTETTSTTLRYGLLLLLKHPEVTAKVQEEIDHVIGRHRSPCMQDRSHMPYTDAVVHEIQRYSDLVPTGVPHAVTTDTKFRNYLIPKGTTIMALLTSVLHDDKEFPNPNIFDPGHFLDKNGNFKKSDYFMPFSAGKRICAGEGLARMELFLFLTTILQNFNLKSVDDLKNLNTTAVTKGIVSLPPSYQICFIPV
# CYP1A2 [1] = format: in vitro ADME, human; details: up to 10 µM, three donors
# [2] = [14C] metabolism and excretion study in cynomolgus monkeys; format: in vivo, cynomolgus monkey; details: for whole blood‐to‐plasma ratio of total radioactivity: based on AUC0‐last; for recovery of radioactivity: by 168 h postdose
# Summary of the method: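 Male and female cynomolgus monkeys received one oral-gavage dose of 80 mg/kg (2 MBq/kg) [14C]-labelled test compound. Blood, urine and faeces were collected at set times up to 168 h for total radioactivity. Metabolites were profiled by high-resolution LC-MS with online fraction collection and offline counting. The blood:plasma ratio was based on AUC0-last.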
# MDR1/P-gp = MDR1/P-gp (Homo sapiens, UniProt P08183); test: Transporter substrate assessment; format: in vitro ADME
# MDR1/P-gp, sequence (P08183 whole entry): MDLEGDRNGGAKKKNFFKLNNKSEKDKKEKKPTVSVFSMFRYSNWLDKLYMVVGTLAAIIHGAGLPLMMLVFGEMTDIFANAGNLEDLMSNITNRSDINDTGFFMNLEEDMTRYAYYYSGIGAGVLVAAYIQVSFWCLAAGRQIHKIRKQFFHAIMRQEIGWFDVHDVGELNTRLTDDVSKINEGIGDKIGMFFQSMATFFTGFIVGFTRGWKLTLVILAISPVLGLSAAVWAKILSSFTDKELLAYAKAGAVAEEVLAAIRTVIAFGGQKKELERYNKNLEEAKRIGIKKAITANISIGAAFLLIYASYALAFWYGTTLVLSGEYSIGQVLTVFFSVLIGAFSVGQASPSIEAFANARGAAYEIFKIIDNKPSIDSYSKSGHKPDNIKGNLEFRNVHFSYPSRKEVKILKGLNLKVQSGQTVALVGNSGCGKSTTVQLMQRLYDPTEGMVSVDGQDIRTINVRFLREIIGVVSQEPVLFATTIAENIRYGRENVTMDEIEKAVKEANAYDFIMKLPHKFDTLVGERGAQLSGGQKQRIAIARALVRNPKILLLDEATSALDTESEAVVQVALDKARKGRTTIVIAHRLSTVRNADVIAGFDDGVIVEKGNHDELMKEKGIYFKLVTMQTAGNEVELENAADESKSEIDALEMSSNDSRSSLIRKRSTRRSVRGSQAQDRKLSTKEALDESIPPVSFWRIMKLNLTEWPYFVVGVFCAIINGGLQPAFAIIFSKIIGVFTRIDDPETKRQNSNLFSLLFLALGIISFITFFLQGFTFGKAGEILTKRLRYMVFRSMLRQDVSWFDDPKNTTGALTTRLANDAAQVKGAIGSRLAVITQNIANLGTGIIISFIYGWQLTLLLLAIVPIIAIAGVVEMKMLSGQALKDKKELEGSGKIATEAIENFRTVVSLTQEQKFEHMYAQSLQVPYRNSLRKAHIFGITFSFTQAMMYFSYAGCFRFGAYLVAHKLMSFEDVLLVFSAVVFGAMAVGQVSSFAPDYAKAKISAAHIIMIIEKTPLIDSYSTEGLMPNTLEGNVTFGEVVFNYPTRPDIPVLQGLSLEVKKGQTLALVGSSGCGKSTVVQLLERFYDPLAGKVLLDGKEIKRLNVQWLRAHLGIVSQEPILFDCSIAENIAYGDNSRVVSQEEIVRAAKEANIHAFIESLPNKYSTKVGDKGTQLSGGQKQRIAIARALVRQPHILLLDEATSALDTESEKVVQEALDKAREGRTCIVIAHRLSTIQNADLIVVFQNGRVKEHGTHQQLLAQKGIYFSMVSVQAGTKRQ
# CYP1A2 [3] = biological target: T2, CYP1A2 (Homo sapiens, UniProt P05177); format: in vitro ADME
# T2 sequence (P05177 1-516): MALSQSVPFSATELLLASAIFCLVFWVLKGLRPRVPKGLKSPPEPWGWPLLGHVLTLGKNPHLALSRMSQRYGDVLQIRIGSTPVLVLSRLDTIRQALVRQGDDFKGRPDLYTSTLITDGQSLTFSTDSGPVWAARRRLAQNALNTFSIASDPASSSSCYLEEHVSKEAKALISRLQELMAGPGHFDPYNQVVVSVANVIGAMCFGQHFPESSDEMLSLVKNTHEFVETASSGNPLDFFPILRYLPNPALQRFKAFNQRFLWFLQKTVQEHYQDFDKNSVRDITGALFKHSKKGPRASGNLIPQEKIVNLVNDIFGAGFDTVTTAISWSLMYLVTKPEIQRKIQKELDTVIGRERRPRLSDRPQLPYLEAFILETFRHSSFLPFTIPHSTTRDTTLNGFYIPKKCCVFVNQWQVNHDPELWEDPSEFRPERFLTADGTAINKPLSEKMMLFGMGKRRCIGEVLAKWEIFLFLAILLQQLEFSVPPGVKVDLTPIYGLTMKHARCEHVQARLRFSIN
# CYP2C19 = CYP2C19 (Homo sapiens, UniProt P33261); test: Cytochrome P450 inhibition; format: in vitro ADME
# CYP2C19, sequence (P33261 whole entry): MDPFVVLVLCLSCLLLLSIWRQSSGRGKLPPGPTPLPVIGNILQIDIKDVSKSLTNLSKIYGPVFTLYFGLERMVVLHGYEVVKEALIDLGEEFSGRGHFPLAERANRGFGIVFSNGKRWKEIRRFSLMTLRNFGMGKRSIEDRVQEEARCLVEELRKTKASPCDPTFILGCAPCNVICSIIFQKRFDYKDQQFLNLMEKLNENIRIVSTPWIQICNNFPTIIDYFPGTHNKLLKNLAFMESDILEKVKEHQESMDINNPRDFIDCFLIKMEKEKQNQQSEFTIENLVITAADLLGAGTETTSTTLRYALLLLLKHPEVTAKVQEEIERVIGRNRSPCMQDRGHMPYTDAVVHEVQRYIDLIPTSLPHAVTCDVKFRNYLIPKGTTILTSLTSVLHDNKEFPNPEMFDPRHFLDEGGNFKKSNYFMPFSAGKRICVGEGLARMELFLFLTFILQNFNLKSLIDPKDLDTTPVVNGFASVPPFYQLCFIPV
# CYP3A4 = format: in vitro ADME, human; details: up to 10 µM
# CYP2B6 = biological target: T3, CYP2B6 (Homo sapiens, UniProt P20813); format: in vitro ADME
# T3 sequence (P20813 1-491): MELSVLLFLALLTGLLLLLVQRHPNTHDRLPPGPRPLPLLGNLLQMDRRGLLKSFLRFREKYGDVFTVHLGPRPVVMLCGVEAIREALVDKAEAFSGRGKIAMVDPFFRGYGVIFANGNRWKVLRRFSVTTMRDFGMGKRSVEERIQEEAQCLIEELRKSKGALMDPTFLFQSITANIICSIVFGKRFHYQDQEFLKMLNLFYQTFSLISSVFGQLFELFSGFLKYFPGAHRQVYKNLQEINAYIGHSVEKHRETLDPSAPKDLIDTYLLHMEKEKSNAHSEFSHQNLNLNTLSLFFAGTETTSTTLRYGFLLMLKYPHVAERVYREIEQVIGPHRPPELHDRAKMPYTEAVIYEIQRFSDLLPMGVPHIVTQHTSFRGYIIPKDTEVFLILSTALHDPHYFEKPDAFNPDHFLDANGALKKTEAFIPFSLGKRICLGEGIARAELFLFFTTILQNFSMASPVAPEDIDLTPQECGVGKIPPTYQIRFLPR
# [4] = [14C] ADME study in male albino CD1 mice; format: in vivo, mouse
# Summary of the method: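 Male albino CD1 mice received one oral dose of 50 mg/kg (5 MBq/kg) [14C]-labelled test compound. Blood and plasma were counted for total radioactivity. Urine and faeces were collected for excretion balance, and plasma, urine and faeces were used for metabolite profiling.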
# [5] = First-in-human study Part 3, 100-mg SDD tablet food effect; format: in vivo; details: plasma, oral, 200 mg; for AUC: AUC0‐last; for AUC / Cmax: single 200 mg dose of 100‐mg SDD tablets; for half-life: t1/2, single 200 mg dose of 100‐mg SDD tablets
# CYP2C9, sequence (P11712 whole entry): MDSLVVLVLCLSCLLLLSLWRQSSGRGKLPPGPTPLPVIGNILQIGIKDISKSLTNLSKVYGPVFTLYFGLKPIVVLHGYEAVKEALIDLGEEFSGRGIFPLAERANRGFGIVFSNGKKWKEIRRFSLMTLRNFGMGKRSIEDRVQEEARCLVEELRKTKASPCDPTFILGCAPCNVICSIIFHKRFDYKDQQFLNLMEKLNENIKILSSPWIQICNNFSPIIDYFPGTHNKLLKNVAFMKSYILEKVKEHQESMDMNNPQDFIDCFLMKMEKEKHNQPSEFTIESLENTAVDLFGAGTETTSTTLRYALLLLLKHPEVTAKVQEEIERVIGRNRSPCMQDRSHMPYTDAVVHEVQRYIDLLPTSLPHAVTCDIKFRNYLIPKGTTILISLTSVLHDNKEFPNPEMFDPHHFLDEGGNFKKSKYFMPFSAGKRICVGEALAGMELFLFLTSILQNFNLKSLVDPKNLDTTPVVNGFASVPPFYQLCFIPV
structure (smiles),measurement,setting,value
O=c1[nH]c(=O)c(Cc2cccc(C(F)(F)F)c2)c([C@H]2CC[C@H](c3ccccc3)CC2)[nH]1 [miricorilant],AUC,DDI perpetrator study,11400 ng·h/mL
same,Cmax at 10 study day,DDI perpetrator study,895 ng/mL
same,Tmax at 10 study day,DDI perpetrator study,4 h
same,half-life at 10 study day,DDI perpetrator study,12.2 h
same,IC50,CYP2C9,7.7 µM
same,time dependence of CYP2C9 inhibition,CYP2C9,not time dependent
same,clinical inhibition of CYP2C8,CYP2C8,strong inhibitor
same,induction of CYP1A2,CYP1A2 [1],no induction
same,elimination in urine,[2]; female monkeys,0.74 ± 0.11%
same,fecal elimination,[2]; female monkeys,78.51 ± 8.77%
same,time at which plasma radioactivity was below the limit of detection,[2]; female monkeys,96 h
same,whole blood‐to‐plasma ratio of total radioactivity,[2]; female monkeys,0.66
same,recovery of radioactivity,[2]; female monkeys,88.08 ± 4.03%
same,elimination in urine,[2]; male monkeys,0.96 ± 0.08%
same,fecal elimination,[2]; male monkeys,72.2 ± 11.20%
same,time at which plasma radioactivity was below the limit of detection,[2]; male monkeys,144 h
same,whole blood‐to‐plasma ratio of total radioactivity,[2]; male monkeys,0.75
same,recovery of radioactivity,[2]; male monkeys,80.88 ± 11.60%
same,Substrate of MDR1/P-gp,MDR1/P-gp,not a substrate
same,inhibition of CYP1A2,CYP1A2 [3],No inhibition
same,inhibition of CYP2C19,CYP2C19,No inhibition
same,highest observed CYP3A4 induction,"CYP3A4; one of three donors, concentration-dependent",6.5 fold
same,CYP3A4 induction,CYP3A4; two of three donors,no indication of CYP3A4 induction
same,inhibition of CYP2B6,CYP2B6,No inhibition
same,recovery of radioactivity,[4]; by 24 h postdose,quantitative recovery
same,elimination of radioactivity in urine,[4]; single oral 50 mg/kg,0.13% ± 0.04%
same,fecal elimination of radioactivity,[4]; single oral 50 mg/kg,98.7% ± 2.48%
same,share of total radioactivity in plasma,[4]; single oral 50 mg/kg,69%
same,AUC,"[5]; Fasted, geometric mean (%CV)",1620 ng·h/mL
same,AUC,"[5]; Fed, geometric mean (%CV)",3560 ng·h/mL
same,Cmax,"[5]; Fasted, geometric mean (%CV)",105 ng/mL
same,Cmax,"[5]; Fed, N = 6, geometric mean (%CV)",184 ng/mL
same,half-life,"[5]; Fasted, geometric mean (%CV)",21.1 h
same,half-life,"[5]; Fed, geometric mean (%CV)",19.6 h
